Test results published in ChEMBL document CHEMBL1135733, “6-Sulfonylchromenes as highly potent K(ATP)-channel openers” (J Med Chem, 2002).

Tests used:
[1] = organism: Rattus norvegicus; assay: Difference between the pEC50 values in rat aorta and trachea as an indicator of selectivity; type: functional
[2] = organism: Rattus norvegicus; assay: Maximum level of relaxation of aortic rings measured as percentage of basal tension.; type: functional; conditions: Aorta
In short: (§1)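 Isolated rat aortic rings at 5 mN resting force in supplemented Krebs solution, 32.5 °C, equilibrated 2 h with two test contractures; cumulative concentration-effect curves, effects as % of basal force (100% relaxation) vs maximum force (0%). pEC50 by linear extrapolation at half-maximal effect; Emax as % of basal tension; mean ± SEM, n = 4–6; paired time controls.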

[3] = organism: Rattus norvegicus; assay: Maximum level of relaxation of tracheal strips measured as percentage of basal tension; type: functional; conditions: Trachea
In short: (§2)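 Rat tracheal strips at 10 mN resting force in supplemented Krebs solution, 32.5 °C, equilibrated 2 h with two test contractures; concentration-effect curves, effects as % of basal force (100% relaxation) vs maximum force (0%). pEC50 by linear extrapolation at half-maximal effect; Emax as % of basal tension; mean ± SEM, n = 4–6; paired time controls.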

[4] = organism: Rattus norvegicus; assay: Dilator activity expressed as potency for relaxation of Aortic rings precontracted with 25 mM K; type: functional; in short: as §1
[5] = organism: Rattus norvegicus; assay: Dilator activity expressed as potency for relaxation of Tracheal strips percontracted with 0.6 uM carbachol; type: functional; in short: as §2
[6] = biological target: ATP-binding cassette sub-family C member 9 (Rattus norvegicus) (UniProt Q63563); assay: Binding affinity to the sulfonylurea receptor 2A (SUR2A) in purified membranes of rat-heart myocytes; type: cell membranes
Chain of ATP-binding cassette sub-family C member 9 (Rattus norvegicus) (Q63563 whole entry): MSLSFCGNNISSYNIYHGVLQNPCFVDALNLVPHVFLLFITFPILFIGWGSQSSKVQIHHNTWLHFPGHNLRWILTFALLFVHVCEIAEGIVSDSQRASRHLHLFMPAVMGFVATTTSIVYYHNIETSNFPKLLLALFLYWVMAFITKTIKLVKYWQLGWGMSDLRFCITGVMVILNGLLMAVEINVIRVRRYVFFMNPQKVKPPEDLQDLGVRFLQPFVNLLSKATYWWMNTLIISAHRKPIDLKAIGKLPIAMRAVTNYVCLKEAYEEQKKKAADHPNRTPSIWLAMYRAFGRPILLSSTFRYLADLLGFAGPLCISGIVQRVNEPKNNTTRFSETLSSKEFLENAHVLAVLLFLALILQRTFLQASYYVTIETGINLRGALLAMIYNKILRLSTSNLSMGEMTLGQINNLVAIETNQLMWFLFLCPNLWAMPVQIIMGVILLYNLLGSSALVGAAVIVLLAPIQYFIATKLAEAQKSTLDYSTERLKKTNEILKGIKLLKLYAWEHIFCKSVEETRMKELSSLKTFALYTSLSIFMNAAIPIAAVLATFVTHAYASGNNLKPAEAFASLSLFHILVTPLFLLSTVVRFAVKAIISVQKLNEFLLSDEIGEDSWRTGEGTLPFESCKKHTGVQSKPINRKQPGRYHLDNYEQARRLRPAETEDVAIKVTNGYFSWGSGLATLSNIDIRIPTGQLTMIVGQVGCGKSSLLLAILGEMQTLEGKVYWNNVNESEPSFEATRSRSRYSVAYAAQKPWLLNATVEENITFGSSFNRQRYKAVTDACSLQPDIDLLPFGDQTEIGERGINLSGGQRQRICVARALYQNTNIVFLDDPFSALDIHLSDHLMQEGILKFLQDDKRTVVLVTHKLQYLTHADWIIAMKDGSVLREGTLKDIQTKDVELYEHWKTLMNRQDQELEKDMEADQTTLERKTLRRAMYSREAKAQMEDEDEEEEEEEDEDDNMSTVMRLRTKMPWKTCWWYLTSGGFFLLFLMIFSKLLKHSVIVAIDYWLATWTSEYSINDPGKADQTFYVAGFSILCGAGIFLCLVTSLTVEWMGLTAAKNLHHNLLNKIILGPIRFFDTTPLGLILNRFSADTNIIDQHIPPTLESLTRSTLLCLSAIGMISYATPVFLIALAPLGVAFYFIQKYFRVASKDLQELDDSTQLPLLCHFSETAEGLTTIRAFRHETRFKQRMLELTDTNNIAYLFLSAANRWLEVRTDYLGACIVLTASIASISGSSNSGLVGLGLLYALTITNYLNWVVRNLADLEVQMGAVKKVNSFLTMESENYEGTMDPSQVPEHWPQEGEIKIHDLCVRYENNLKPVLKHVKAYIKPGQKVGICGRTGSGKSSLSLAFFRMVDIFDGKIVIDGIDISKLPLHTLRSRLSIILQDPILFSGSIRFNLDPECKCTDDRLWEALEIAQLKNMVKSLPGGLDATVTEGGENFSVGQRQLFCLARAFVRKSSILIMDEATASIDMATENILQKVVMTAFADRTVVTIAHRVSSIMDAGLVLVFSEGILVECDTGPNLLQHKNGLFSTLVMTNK

[7] = biological target: ATP-binding cassette sub-family C member 9 (Rattus norvegicus) (UniProt Q63563); assay: Binding affinity towards Sulfonylurea receptor 2B (SUR2B) in cultured rat aortic smooth muscle cells (SMC)

Delta pEC50 [1]	EC50 [4] [µM]	EC50 [5] [µM]	pKD [6]	pKD [7]	pKD ([7]; tested as the 2H-labelled form)	pKD ([6]; tested as the 2H-labelled form)	SMILES	Emax [2] [%]	Emax [3] [%]
1.1	0.0162	0.204	7.83	–	–	–	CC1(C)C=C(n2ccccc2=O)c2cc(S(=O)(=O)N=[N+]=[N-])ccc2O1	88.3	77.2
0.88	0.0562	–	6.7	7	–	–	CCNS(=O)(=O)c1ccc2c(c1)C(n1ccccc1=O)=CC(C)(C)O2	72.4	87
0.69	2.09	10.2	5.35	5.8	–	–	CC1(C)C=C(n2ccccc2=O)c2cc(S(=O)(=O)Nc3ccc([N+](=O)[O-])cc3)ccc2O1	82.2	75.6
–	–	–	7.63	7.96	–	–	CC1(C)C=C(n2ccccc2=O)c2cc(S(=O)(=O)Nc3ccccc3F)ccc2O1	–	–
0.89	0.0178	0.138	7.18	7.26	–	–	CNS(=O)(=O)c1ccc2c(c1)C(n1ccccc1=O)=CC(C)(C)O2	85.8	83
1.02	0.0174	0.182	6.86	7.19	–	–	CC1(C)C=C(n2ccccc2=O)c2cc(S(=O)(=O)c3ccccc3)ccc2O1	79.3	88.1
0.72	0.263	1.38	5.5	6.12	–	–	CC1(C)C=C(n2ccccc2=O)c2cc(S(=O)(=O)Nc3ccc(C#N)cc3)ccc2O1	84	90.8
0.66	0.00309	–	7.83	8.05	8.13	7.73	CC1(C)C=C(n2ccccc2=O)c2cc(S(=O)(=O)Nc3ccccc3)ccc2O1	63.6	84.5
0.82	0.002	0.0132	–	–	–	–	[2H]c1c([2H])c([2H])c(NS(=O)(=O)c2ccc3c(c2)C(n2ccccc2=O)=CC(C)(C)O3)c([2H])c1[2H]	82.5	88
0.85	1.41	10	5.5	–	–	–	CC1(C)C=C(n2ccccc2=O)c2cc(S(=O)(=O)NC(=O)Nc3ccccc3)ccc2O1	90.8	99.5

Further lines, the compound ahead of its results:

SMILES	Delta pEC50 [1]	EC50 [4] [µM]	EC50 [5] [µM]	pKD [6]	pKD [7]	pKD ([7]; tested as the 2H-labelled form)	pKD ([6]; tested as the 2H-labelled form)	Emax [2] [%]	Emax [3] [%]
CC1(C)C=C(n2ccccc2=O)c2cc(S(=O)(=O)Nc3ccccc3Br)ccc2O1	–	–	–	6.86	7.64	–	–	–	–
CC1(C)C=C(n2ccccc2=O)c2cc(S(=O)(=O)Nc3ccc(Br)cc3)ccc2O1	–	–	–	5.77	6.65	–	–	–	–
CC1(C)C=C(n2ccccc2=O)c2cc(S(=O)(=O)NCCO)ccc2O1	0.96	0.11	1	6.16	6.34	–	–	95.5	87.9
CC(C)NS(=O)(=O)c1ccc2c(c1)C(n1ccccc1=O)=CC(C)(C)O2	0.46	0.676	1.95	5.18	5.08	–	–	76.9	94.8
CC1(C)C=C(n2ccccc2=O)c2cc(S(=O)(=O)NC3CCCC3)ccc2O1	–	–	–	5.85	6.27	–	–	–	–
CN(c1ccccc1)S(=O)(=O)c1ccc2c(c1)C(n1ccccc1=O)=CC(C)(C)O2	0.75	0.00174	0.00977	7.69	7.87	–	–	64.2	86.5
CC1(C)Oc2ccc(S(=O)(=O)c3ccccc3)cc2[C@@H](N2CCCC2=O)[C@@H]1O [RILMAKALIM]	1.05	0.0024	0.0269	7.57	8.15	–	–	81.2	78.5
CC1(C)C=C(n2ccccc2=O)c2cc(S(=O)(=O)Oc3ccccc3)ccc2O1	0.72	0.00251	0.0132	7.78	8.55	–	–	67.9	86.7
CC1(C)C=C(n2ccccc2=O)c2cc(S(N)(=O)=O)ccc2O1	0.51	0.0692	0.224	6.5	6.94	–	–	77.5	92.1
CCN(CC)S(=O)(=O)c1ccc2c(c1)C(n1ccccc1=O)=CC(C)(C)O2	–	–	–	6.45	6.94	–	–	–	–
CC1(C)C=C(n2ccccc2=O)c2cc(S(=O)(=O)NC(=O)NC3CCCCC3)ccc2O1	–	–	–	5.25	–	–	–	–	–
COc1ccc(NS(=O)(=O)c2ccc3c(c2)C(n2ccccc2=O)=CC(C)(C)O3)cc1	0.62	0.117	0.49	6.27	6.61	–	–	77.9	84.2
CC1(C)C=C(n2ccccc2=O)c2cc(S(=O)(=O)N3CCOCC3)ccc2O1	0.85	0.0851	0.603	6.44	6.73	–	–	75.5	85.1
CC1(C)C=C(n2ccccc2=O)c2cc(C#N)ccc2O1 [BIMAKALIM]	0.99	0.0162	0.158	7.25	7.98	–	–	92.3	84.2
CC1(C)C=C(n2ccccc2=O)c2cc(S(=O)(=O)F)ccc2O1	1.3	0.00479	0.0933	7.83	8.01	–	–	84.4	90.5
CC1(C)C=C(n2ccccc2=O)c2cc(S(=O)(=O)NCc3ccccc3)ccc2O1	0.4	0.525	1.32	5.28	6	–	–	71.1	77.5
CN(C)S(=O)(=O)c1ccc2c(c1)C(n1ccccc1=O)=CC(C)(C)O2	0.77	0.0162	0.0955	6.91	7.2	–	–	78.3	74.1
